According to article PMC4804314 (Pharmacology Research & Perspectives, 2016):

Assays:
[1] = Plasma pharmacokinetics in mouse after i.v. bolus; assay type: in vivo, mouse (NMRI); conditions: for level at 0.1 h / level at 0.25 h / level at 2 h: NMRI, plasma
Summary of the method: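 Male and female NMRI mice, i.v. bolus of [14C]-test compound, 2.5 mg/kg (4.2 μmol/kg). Blood was taken by exsanguination under anesthesia (n = 3/time point) and spun 2 min at 10,000g. Plasma was counted by LSC from predose to 72 h. A separate unlabeled-dose study gave plasma from predose to 8 h for parent by validated LC/MS/MS. Noncompartmental analysis was used, with clearance related to hepatic blood flow.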

[2] = Plasma pharmacokinetics in rat after i.v. bolus; assay type: in vivo, Wistar rat; conditions: for clearance / half-life: in vivo
Summary of the method: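 Wistar rats, intravenous bolus. Plasma was sampled at 0.1, 0.25, 0.5, 1, 2, 4 and 6 h postadministration.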

[3] = Plasma pharmacokinetics in Cynomolgus monkey after i.v. bolus; assay type: in vivo, Cynomolgus monkey (Macaca fascicularis)
Summary of the method: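 Female Cynomolgus monkeys (n = 3), single i.v. bolus of [14C]-test compound. Plasma was sampled predose and at 0.1, 0.5, 1.0, 2, 4, 8, 24 and 48 h. Total radioactivity was read by LSC and parent compound by LC/MS/MS. PK parameters came from noncompartmental analysis as in mouse.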

[4] = Excretion of total radioactivity in monkey; assay type: in vivo, Cynomolgus monkey (Macaca fascicularis)
Summary of the method: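 Female Cynomolgus monkeys (n = 3) got a single i.v. bolus of [14C]-test compound, 2.0 mg/kg. Urine and feces were collected 0–8 h, 8–24 h, then in 24-h intervals to 120 h. Both were counted by LSC as in the mouse study, with feces dried and combusted first. Excretion was expressed as % of radioactive dose.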

[5] = Distribution of radioactivity in pigmented mice; assay type: in vivo; conditions: eyes and skin
[6] = Metabolite profiling of monkey plasma, urine and feces by radio-HPLC; assay type: in vivo, Cynomolgus monkey (Macaca fascicularis); conditions: Cynomolgus monkey, i.v.
Summary of the method: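 Monkey samples after i.v. [14C]-test compound, 2.0 mg/kg. Plasma at 0.1–8 h was extracted twice with ethanol and centrifuged, and extracts went to LSC and radio-HPLC. Precipitates were combusted for total radioactivity. Urine (0–8 h, 8–24 h, then 24-h intervals to 120 h) was evaporated and reconstituted in mobile phase. Feces were processed as for mouse. Isocratic acetonitrile/ammonium acetate pH 4 on RP8e, UV 230 nm with radiodetection.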

[7] = NADPH-dependent metabolism by human liver microsomes; assay type: in vitro ADME; conditions: humans, 10 and 100 µM, up to 6 h
rat hepatocytes = experiment: Metabolism in cultured rat hepatocytes; assay type: in vitro ADME; conditions: 1 and 10 µg/mL, up to 24 h
[8] = cynomolgus monkey, in vivo, iv, 2 mg/kg
[9] = female, cynomolgus monkey, plasma, iv, 2 mg/kg

CC(C)[C@H]1C(=O)N[C@@H](CCCN=C(N)N)C(=O)NCC(=O)N[C@@H](CC(=O)O)C(=O)N[C@H](Cc2ccccc2)C(=O)N1C [cilengitide, cyclo‐(Asp‐D‐Phe‐N‐MeVal‐Arg‐Gly)]
clearance as share of hepatic blood flow (hbf) ([1]; female mice): 60% | level at 0.1 h ([1]; female, mouse, iv, 2.5 mg/kg): 2490 ng/mL | level at 0.25 h ([1]; female, mouse, iv, 2.5 mg/kg): 448 ng/mL | level at 2 h ([1]; female, mouse, iv, 2.5 mg/kg): 6.3 ng/mL | clearance as share of hepatic blood flow (hbf) ([1]; male mice): 105% | level at 0.1 h ([1]; male, mouse, iv, 2.5 mg/kg): 1240 ng/mL | level at 0.25 h ([1]; male, mouse, iv, 2.5 mg/kg): 439 ng/mL | level at 2 h ([1]; male, mouse, iv, 2.5 mg/kg): 8 ng/mL | clearance ([1]; mouse, in vivo, Plasma CL, value used for allometry): 63.5 mL/min/kg | Vd ([1]; mouse, in vivo, Vdss, range over both species (mouse and monkey)): 0.32 to 1.6 L/kg | AUC ([1]; mouse, in vivo, iv, 2.5 mg/kg, AUC0‐∞ of parent drug, male mice, 2.5 mg/kg i.v.): 440 ng·h/mL | Vd ([1]; mouse, in vivo, iv, 2.5 mg/kg, apparent Vdss, female mice, 2.5 mg/kg i.v.): 0.56 L/kg | Vd ([1]; mouse, in vivo, iv, 2.5 mg/kg, apparent Vdss, male mice, 2.5 mg/kg i.v.): 1.6 L/kg | clearance ([1]; mouse, in vivo, iv, 2.5 mg/kg, plasma clearance, female mice, 2.5 mg/kg i.v.): 53.3 mL/min/kg | clearance ([1]; mouse, in vivo, iv, 2.5 mg/kg, plasma clearance, male mice, 2.5 mg/kg i.v.): 94.7 mL/min/kg | half-life ([1]; mouse, in vivo, t1/2, mouse, value used for allometry): 20.4 min | clearance as share of hepatic blood flow (hbf) [2]: approximately 20% | level at 0.1 h ([2]; Wistar, plasma, iv, 2.5 mg/kg): 5360 to 5870 ng/mL | clearance [2]: 16.3 mL/min/kg | half-life [2]: 30 min | clearance ([2]; iv, 2.5 mg/kg): ~16.3 mL/min/kg | half-life ([2]; iv, 2.5 mg/kg): 14.4 to 30 min | half-life ([3]; cynomolgus monkey, in vivo): 75 min | clearance ([3]; cynomolgus monkey, in vivo, Plasma CL, monkey, value used for allometry): 4.83 mL/min/kg | AUC [3, 8]: 6460 ng·h/mL | Vd [3, 8]: 0.35 L/kg | half-life [3, 8]: 66 min | level at 0.1 h [3, 9]: 7020 ng/mL | level at 0.5 h [3, 9]: 3400 ng/mL | level at 8 h [3, 9]: 24.6 ng/mL | clearance as share of hbf ([3]; monkey): 12% | extent of renal excretion [4]: 56% | melanin binding [5]: no relevant melanin binding | unchanged drug in plasma, share of total drug‐related material [6]: > 85% | metabolism by liver microsomes [7]: poorly metabolized | metabolism by cultured hepatocytes (rat hepatocytes): poorly metabolized
